Results: PubChem BioAssay AID651723 (Broad Institute, 2012)
Where “and” joins values, the source holds several entries; their conditions need not be identical. Identical values can stand only once. Out of some 350,000 compounds screened, about 740 (0.21%) were called active. Shown is part of a subset that was picked to be rich in actives. Unmarked numbers belong to inactive results.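 How the source made its calls: active means every replicate reaching activation of at least 50%, whatever the mean replicate activation; inconclusive means replicates that disagree or another doubt; inactive means the rest.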

Assay: increased acetylated PGC1a in cells – cell-based, U2OS, AlphaScreen, signal-increasing mode, PGC1a modulator project, primary screen (AID 651723)
Conditions: U2OS PGC1a acetylation AlphaScreen, overnight; at 15.6 µM; hits give high values
In short: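 System: flag-PGC1a/GCN5 U2OS cells / Input: 7000 cells/well / Compound: single test concentration per compound / Incubation: overnight compound treatment, 37 °C / Technique: AlphaScreen on lysates with anti-acetyl-lysine antibody, acceptor and donor beads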
In the case of `Cc1cc(C(=O)N/N=C\C(Br)=C\c2ccccc2)c(C)o1`, the activation is reported as 85.5% (active). In the case of `Cc1cccc(CS(=O)(=O)c2ncc(Cl)c(C(=O)Nc3ccc(F)cc3)n2)c1`, the activation is reported as 138% (active). With `COc1ccc(NC(=O)/C(Cl)=C(/Cl)S(=O)Cc2ccc(C)cc2)cn1` (stereo not given) the activation was -69.3%. With `Cc1csc(NC(=O)NC2(C(F)(F)F)Oc3ccccc3O2)n1` the activation was 74.6% (active). `COc1cc(NC(=O)c2[nH]cnc2C(N)=O)cc(C(=O)Nc2cccc(C(F)(F)F)c2)c1` gave an activation of -62.8%. Molecule `C=CCn1c(=NC(=O)c2ccc(S(=O)(=O)N3CCCC3)cc2)sc2cc(NC(C)=O)ccc21` has an activation of -51.1%. For `Cc1cc(C)c2c(-n3cccc3)c(C(=O)NNS(=O)(=O)c3ccc(F)cc3)sc2n1`, the activation was 132% (active). Molecule `O=S(=O)(c1ccc(Br)cc1)n1ccc2ccccc21` has an activation of -40.2%. In the case of `N=C1C(c2nc3ccccc3s2)=C(O)CN1NC(=O)c1ccc([N+](=O)[O-])cc1`, the activation is reported as -100%. In the case of `C[C@@H]1CCCCO[C@@H](CN(C)CC2CC2)[C@H](C)CN([C@H](C)CO)C(=O)c2cc(NS(=O)(=O)c3ccccc3)ccc2O1`, the activation is reported as -56.4%. In the case of `Cc1cc(C(=O)NNS(=O)(=O)c2ccccc2C(F)(F)F)nn1C(C)(C)C`, the activation is reported as 259% (active). `COc1cccc(CNC(=O)CCC2CCCN(Cc3ccc(OC(F)F)cc3)C2)c1` (stereo not given) gave an activation of -52.5%. For `COc1ccc(S(=O)(=O)N2CCN(C(=O)c3cccs3)CC2)cc1OC`, the activation was -44%. For `Cc1cc(C)nc(S/C=C/C(=O)c2ccccc2)n1`, the activation was 63.2% (active). Work on `Cc1ccc(S(=O)(=O)Nc2ccc3c(c2)C(=O)N([C@H](C)CO)C[C@H](C)[C@H](CN(C)C(=O)NC(C)C)OCCCC[C@@H](C)O3)cc1` yielded an activation of -41.5%. In the case of `Cc1cc(C)c(S(=O)(=O)NCC2CCC(C(=O)NCc3ccc4c(c3)OCO4)CC2)c(C)c1` (stereo not given), the activation is reported as -43.2%. For `C[C@H]1CN([C@@H](C)CO)C(=O)c2cc(C#Cc3ccc(F)cc3)cnc2O[C@@H]1CN(C)C(=O)Nc1ccc(F)cc1`, the activation was -44%. In the case of `CC(C)Cc1nn2c(=O)cc(O)nc2s1`, the activation is reported as -40.3%. For `Cc1oc2c(c1C(=O)N1CCOCC1)C(=O)c1ccccc1C2=O`, the activation was -42.9%. With `COc1ccc(C(=O)/C=C/c2cccnc2)c(OC)c1` the activation was 70.7% (active). Work on `Cc1nc(Nc2ccc3c(c2)OCCO3)c2nnn(Cc3ccccc3Cl)c2n1` yielded an activation of -56.2%. With `CCc1ccc(N2CC(O)=C(c3nc4ccccc4c(=O)[nH]3)C2=N)cc1` the activation was 165% (active). `Cc1noc(C)c1S(=O)(=O)N(C)C[C@H]1Oc2ccc(NS(=O)(=O)c3cccs3)cc2C(=O)N([C@H](C)CO)C[C@H]1C` gave an activation of -48%. In the case of `N#Cc1c(N)nc2c3c(sc(=N)c2c1N)NC(=O)CC3c1ccccc1Cl` (stereo not given), the activation is reported as 67.8% (active). Work on `COCC(=O)Nc1ccc2c(c1)OC[C@@H](C)N(CCc1ccccc1)C[C@H](C)[C@@H](OC)CN(C)C2=O` yielded an activation of -52.2%. For `CCOC(=O)c1c(NC(=O)CSc2cn(CC)c3ccccc23)sc2c1CCC2`, the activation was 67.2% (active). `Cc1[nH]c(=O)c(C(=O)/C=C/c2ccccc2)c2c1CCCC2` showed an activation of -53.2%. In the case of `CN1/C(=C\C(=O)c2oc3ccccc3c2N)C(C)(C)c2ccccc21`, the activation is reported as -86.9%. Work on `CC(=O)NC1CCN(CC(=O)Nc2nccs2)CC1` yielded an activation of -50.3%. In the case of `Cc1cccc(-c2ccc(C3[C@@H]4CN(C(=O)Nc5ccc(C(F)(F)F)cc5)C[C@H]3N4)cc2)c1` (stereo not given in full), the activation is reported as -92.4% and -92.8%. For `COc1ccc(C#Cc2ccc([C@H]3[C@@H](CO)N4CCCCN(C(=O)Nc5ccccc5)C[C@H]34)cc2)cc1`, the activation was 77.7% (active). With `CCc1ccc(NC(=O)Nc2ccncc2)cc1` the activation was -48.9%. With `Cc1cccc(NC(=O)c2ccc([N+](=O)[O-])o2)c1` the activation was 149% (active). For `O=C(/C=C/Sc1ncn[nH]1)c1ccc(Cl)cc1`, the activation was 109% (active). For `O=S(=O)(NCc1ccccc1Br)c1ccccc1Br`, the activation was 55.2% (active). For `CC1(C)CCSC(/C=C/c2ccccc2)=N1`, the activation was 183% (active). In the case of `O=C(NCc1ccccc1)C(c1ccccc1)N(C(=O)c1csnn1)c1ccc(F)cc1` (stereo not given), the activation is reported as 85.7% (active). For `CC[C@H]1CN2CCc3cc(OC)c(OC)cc3[C@@H]2C[C@@H]1C[C@H]1NCCc2cc(OC)c(OC)cc21`, the activation was -83.7%. `COCC(=O)Nc1ccc2c(c1)OC[C@H](C)N(C(=O)c1ccccc1F)C[C@H](C)[C@H](OC)CN(C)C2=O` showed an activation of -42.9%. For `Clc1ccc(-c2nnc(-c3ccccc3)nc2N2CCSCC2)cc1`, the activation was 80.9% (active). With `CC(C)C#Cc1cnc2c(c1)C(=O)N([C@@H](C)CO)C[C@@H](C)[C@@H](CN(C)C(=O)CN1CCOCC1)O2` the activation was -58.3%. With `O=[N+]([O-])c1c(NCCO)cc(Sc2nc3ccccc3s2)c2nonc12` the activation was -45%. Molecule `Cc1ccc(-c2c[n+](CC(=O)Nc3ccccc3)c3n2CCC3)cc1` has an activation of -43.3%. Molecule `N#Cc1ccc(C(c2ccc(C#N)cc2)n2cncn2)cc1` has an activation of -48.6%. In the case of `COc1ccc(-c2ccc(CCC(=O)O)n2NC(=O)c2ccc(C(C)(C)C)cc2)cc1`, the activation is reported as -43.5%.
